RGS4 block: inhibitors of human RGS4; AID 463165; B-score at 10 µM; HEK293 M3R/RGS4 inducible, Fluo-4 calcium flux; hits give high values; triggered by carbachol at its EC20; 310,000 tested, 0.45% active; P49798;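 active = B-score, a plate-corrected calcium signal, over three deviations above library mean, with baseline fluorescence within five deviations of library mean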;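 also: RGS4 expression induced by doxycycline in cells with stable M3 receptor; B-score is computed from the integrated fluorescence ratio over baseline after carbachol; higher B-score means a larger calcium signal and so more RGS4 inhibition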
Target sequence (P49798 whole entry, looked up): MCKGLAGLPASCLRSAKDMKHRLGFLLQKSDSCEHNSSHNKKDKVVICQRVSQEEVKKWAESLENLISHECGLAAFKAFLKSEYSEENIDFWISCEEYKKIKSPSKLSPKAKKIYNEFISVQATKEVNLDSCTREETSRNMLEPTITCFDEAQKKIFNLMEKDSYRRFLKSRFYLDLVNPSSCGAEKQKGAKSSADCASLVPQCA
MrgX1 antagonist: human MrgX1 receptor antagonism, primary screen. MRGX1-HEK293 calcium flux, Fluo-4, BAM8-22 antagonism; hits give low values. AID 588676. Q96LB2. B-score at 10 µM. 310,000 tested, 1.3% active;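 active = calcium-response B-score plate-corrected more than 3 library SD below zero, starting fluorescence within 5 deviations, no agonist response on first addition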;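 also: peak minus trough fluorescence over baseline after final BAM8-22 challenge near maximal dose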
RGS4 pot: RGS4 potentiation or activation; HEK293 M3R/inducible RGS4, carbachol calcium flux Fluo4; hits give low values; AID 463111; B-score at 10 µM; 310,000 tested, 0.92% active;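 active = B-score of the integrated calcium signal more than 4 SD below the library mean, with starting fluorescence not abnormally high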;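 also: negative B-score means reduced calcium response which marks RGS4 activation or potentiation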
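Assay system: Inducible-RGS4 HEK293 cells carrying M3 receptor | Schedule: Compound preincubation 20 min at room temperature before agonist | Signal: Kinetic calcium fluorescence imaging with Fluo4-AM dye, 2 µM | Read-out basis: B score from integrated fluorescence ratio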
MrgX1 allo act: human MrgX1 positive allosteric modulation, primary screen; Q96LB2; MrgX1-HEK293, Fluo-4 calcium flux, FDSS; hits give high values; B-score at 10 µM; 310,000 tested, 0.63% active;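 active = plate-corrected calcium response at least 3 library SD above typical, normal starting fluorescence, not activating the receptor alone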;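 also: compound read alongside a low EC10 to EC30 dose of BAM8-22 agonist; peak minus trough fluorescence over baseline measured at the second addition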
MrgX1 ag: human MrgX1 receptor agonism, primary screen; Q96LB2; MrgX1-HEK293 cells, Fluo-4 calcium fluorescence, agonist mode; hits give high values; B-score at 10 µM; 310,000 tested, 0.44% active; AID 588627;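 active = calcium response B-score plate-corrected fluorescence ratio at least 3 library SD, with starting fluorescence B-score inside 5 SD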
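Material – MrgX1-expressing HEK293 cells · Input – 15,000 cells seeded per well · Dosing – compound as first of three additions · Times – overnight seeding, then 1 h dark dye loading · Measured by – kinetic Fluo-4 NW fluorescence of intracellular calcium · Read-out – B-scored fluorescence response ratio · Benchmarks – positive and negative control wells on each plate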
Of the large screens only hits and unclear results are named; the others gave an inactive call. Sampled rows, rich in hits. Any-hit rate of the full collection: about 3.5%.

CCOC(=O)C1=C(N)Oc2ccccc2C12C(=O)N(CC(=O)OC)C(CC(=O)OC)=C2C(=O)OC (stereo unspecified)	none
CC(=O)O[C@H]1CC[C@@]2(C)[C@H](C1)C(=O)C[C@H]1[C@@H]3CC[C@@H]4[C@@H](CN5C[C@@H](C)CC[C@H]5[C@@]4(C)O)[C@@H]3C[C@@H]12	RGS4 pot -7.04
O=C1NC(=O)C(=Cc2ccc(Oc3ccc([N+](=O)[O-])cc3)cc2)C(=O)N1	MrgX1 allo act 7.02
CN1CCN(c2ccc([N+](=O)[O-])c(N3CCCCC3)c2)CC1	none
C=C(COC(C)=O)CC1CC(O)[C@]2(C)OC3CC4OC5C[C@]6(C)O[C@]7(C)CCC8OC9C[C@]%10(C)OC%11C(C)=CC(=O)OC%11CC%10OC9C[C@@H](C)C8OC7CC6O[C@]5(C)C/C=C\C4OC3CC2O1 (stereo partly specified)	RGS4 block 18.4 (no result: MrgX1 antagonist, MrgX1 allo act, MrgX1 ag)
O=c1[nH]c(=O)n(-c2cccc3ccccc23)c(O)c1/C=N/N1CCCCCC1	none
O=C1NC(=O)C(=Cc2ccc3ccccc3c2)C(=O)N1	none
Cc1ccc(C2C(=O)NC(=O)NC2=O)cc1	none
O=C(Nc1ccccc1)OC1CN=C(N[N+](=O)[O-])NC1 (stereo unspecified)	MrgX1 antagonist -5.69
CCN(CC)P(=O)(/C=C(\Cl)c1ccccc1)/C=C(\Cl)c1ccccc1	none
O=C1NC(=O)C(=Cc2ccc3c(c2)OCO3)C(=O)N1	none
CCN(CC)S(=O)(=O)c1ccc(NN=C(C#N)C#N)cc1	MrgX1 antagonist -7.38
Fc1cccc(C2NCCc3[nH]cnc32)c1 (stereo unspecified)	none
COc1ccccc1N1CCN(Cc2ccc(Br)s2)CC1	none
CN(C)C(=O)Oc1ccc2nnc3ccnn3c2c1	none
CN1C(=O)/C(=C/C=C/c2ccco2)C(=O)NC1=S	none
O=C(c1ccc(Cl)cc1)C1CCCN(Cc2cccc3ncccc23)C1 (stereo unspecified)	none
OC(Cn1c2ccccc2c2ccccc21)C[n+]1cccc2ccccc21 (stereo unspecified)	RGS4 pot -7.93
CCCCn1c(O)c(/C=N/NC(=O)c2ccncc2)c(=O)[nH]c1=O	none
COC(=O)C(Cc1ccc(N(CCCl)CCCl)cc1)N=Cc1ccccc1O (stereo unspecified)	RGS4 pot -7.13
O=C1NC(=S)N(c2ccccc2)C(=O)C1C(c1ccncc1)C1C(=O)NC(=S)N(c2ccccc2)C1=O (stereo unspecified)	MrgX1 antagonist -7.61
O=[N+]([O-])c1ccc(N2CCNCC2)cc1N1CCCCCC1	MrgX1 allo act 11.4
Cc1cc(Oc2ccc(C(F)(F)F)cc2[N+](=O)[O-])c2c3c(c(=O)oc2c1)CCCC3	RGS4 pot -7.42
O=c1[nH]c(=O)n(CCc2ccccc2)c(O)c1C=NC1CC1	none
O=[N+]([O-])c1cc(F)c(N2CCCCCC2)cc1N1CCNCC1	MrgX1 antagonist -5.18
Cc1c(C(c2ccc(Cl)cc2Cl)c2c(O)c3ccccc3oc2=O)c(=O)n(-c2ccccc2)n1C (stereo unspecified)	MrgX1 allo act 13.6
CCOc1ccccc1CN1CCCC(C(=O)c2cc(F)ccc2F)C1 (stereo unspecified)	none
O=C(C[N+]12CCC(CC1)C(C(O)(c1ccccc1)c1ccccc1)C2)c1ccc(Br)cc1 (stereo unspecified)	RGS4 pot -10.3
CCOc1cc2c(cc1OCC)-n1cccc1C(c1cc(C)c(OC)cc1C)NC2 (stereo unspecified)	MrgX1 antagonist -4.93
Cn1cccc1/C=C1/C(=O)NC(=O)N(Cc2ccccc2)C1=O	none
O=C(c1ccc(Cl)cc1)C1CCCN(Cc2cccc3cccnc23)C1 (stereo unspecified)	RGS4 pot -7.07

Bioassay records as filed in PubChem.
